# Experimental data as given in ChEMBL document CHEMBL1157378, “Role for cell density in antifungal drug resistance in Candida albicans biofilms” (2007).
# Columns and labels:
# Assay type in all cases: functional
# Candida albicans [1] = experiment: Antimicrobial activity against Cdr1, Cdr2 and Mdr1 deficient Candida albicans DSY1050 dissociated biofilms at cell density of 10^3 cells/ml after 48 hrs by XTT assay; conditions: DSY1050, 48 h
# How it was run: (§1)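 Polystyrene-well biofilms (48 h, 37°C) washed, then broken up in 100 µl RPMI by scraping and aspiration. Cells used undiluted (about 2 x 10^8 cells/ml equivalent) or adjusted by A600 against a hemacytometer-calibrated yeast standard curve. Drug exposure at 37°C for 48 h (caspofungin 24 h), then XTT/menadione read at 490 nm.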
# Candida albicans [2] = experiment: Antimicrobial activity against fluconazole-resistant Candida albicans FH5 at planktonic cell density of 10^8 cells/ml after 48 hrs by XTT assay; conditions: FH5, 48 h
# How it was run: (§2)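 YNB-grown yeast (50 mM glucose, room temperature, shaken, to ~2 x 10^8 cells/ml) washed into MOPS-buffered RPMI 1640 with L-glutamine and set to the stated density. Exposed to twofold serial drug dilutions (1,024 to 0.0313 µg/ml) at 37°C, 48 h (caspofungin 24 h), with drug-free controls. Read-out: XTT (0.5 g/liter) plus 1 µM menadione, formazan at 490 nm.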
# Candida albicans [3] = experiment: Antimicrobial activity against Chk1 deficient Candida albicans CHK21 at planktonic cell density of 10^8 cells/ml after 48 hrs by XTT assay; conditions: CHK21, 48 h; how it was run: as §2
# Candida albicans [4] = experiment: Antimicrobial activity against Candida albicans SC5314 at planktonic cell density of 10^3 cells/ml after 48 hrs by XTT assay; conditions: SC5314, 48 h; how it was run: as §2
# Candida albicans [5] = experiment: Antimicrobial activity against Cdr1, Cdr2 and Mdr1 deficient Candida albicans DSY1050 dissociated biofilms at cell density of 10^8 cells/ml after 48 hrs by XTT assay; conditions: DSY1050, 48 h; how it was run: as §1
# Candida albicans [6] = experiment: Antimicrobial activity against Cdr1, Cdr2 and Mdr1 deficient Candida albicans DSY1050 intact biofilms after 48 hrs by XTT assay; conditions: DSY1050, 48 h
# How it was run: (§3)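 Biofilm seeded at 1 x 10^6 cells/ml in RPMI in polystyrene microtiter wells and grown 48 h at 37°C in a moist chamber. Washed once and drug added to the same well (twofold dilutions, 1,024 to 0.0313 µg/ml) for 48 h at 37°C (caspofungin 24 h). Read-out: XTT/menadione reduction at 490 nm.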
# Candida albicans [7] = experiment: Antimicrobial activity against fluconazole-resistant Candida albicans FH5 at planktonic cell density of 10^3 cells/ml after 48 hrs by XTT assay; conditions: FH5, 48 h; how it was run: as §2
# Candida albicans [8] = experiment: Antimicrobial activity against Candida albicans SC5314 dissociated biofilms at cell density of 10^8 cells/ml after 48 hrs by XTT assay; conditions: SC5314, 48 h; how it was run: as §1
# Candida albicans [9] = experiment: Antimicrobial activity against fluconazole-resistant Candida albicans FH5 dissociated biofilms at cell density of 10^8 cells/ml after 48 hrs by XTT assay; conditions: FH5, 48 h; how it was run: as §1
# Candida albicans [10] = experiment: Antimicrobial activity against Chk1 deficient Candida albicans CHK21 at planktonic cell density of 10^3 cells/ml after 48 hrs by XTT assay; conditions: CHK21, 48 h; how it was run: as §2
# Candida albicans [11] = experiment: Antimicrobial activity against Candida albicans GDH2346 dissociated biofilms at cell density of 10^3 cells/ml after 48 hrs by XTT assay; conditions: GDH2346, 48 h; how it was run: as §1
# Candida albicans [12] = experiment: Antimicrobial activity against fluconazole-resistant Candida albicans FH5 dissociated biofilms at cell density of 10^3 cells/ml after 48 hrs by XTT assay; conditions: FH5, 48 h; how it was run: as §1
# Candida albicans [13] = experiment: Antimicrobial activity against Candida albicans GDH2346 at planktonic cell density of 10^8 cells/ml after 48 hrs by XTT assay; conditions: GDH2346, 48 h; how it was run: as §2
# Candida albicans [14] = experiment: Antimicrobial activity against Candida albicans FH1 intact biofilms after 48 hrs by XTT assay; conditions: FH1, 48 h; how it was run: as §3
# Candida albicans [15] = experiment: Antimicrobial activity against fluconazole-resistant Candida albicans FH5 intact biofilms after 48 hrs by XTT assay; conditions: FH5, 48 h; how it was run: as §3
# Candida albicans [16] = experiment: Antimicrobial activity against Cdr1, Cdr2 and Mdr1 deficient Candida albicans DSY1050 at planktonic cell density of 10^3 cells/ml after 48 hrs by XTT assay; conditions: DSY1050, 48 h; how it was run: as §2
# Candida albicans [17] = experiment: Antimicrobial activity against Candida albicans SC5314 at planktonic cell density of 10^8 cells/ml after 48 hrs by XTT assay; conditions: SC5314, 48 h; how it was run: as §2
# Candida albicans [18] = experiment: Antimicrobial activity against Candida albicans GDH2346 at planktonic cell density of 10^3 cells/ml after 48 hrs by XTT assay; conditions: GDH2346, 48 h; how it was run: as §2
# Candida albicans [19] = experiment: Antimicrobial activity against Chk1 deficient Candida albicans CHK21 dissociated biofilms at cell density of 10^3 cells/ml after 48 hrs by XTT assay; conditions: CHK21, 48 h; how it was run: as §1
# Candida albicans [20] = experiment: Antimicrobial activity against Candida albicans GDH2346 dissociated biofilms at cell density of 10^8 cells/ml after 48 hrs by XTT assay; conditions: GDH2346, 48 h; how it was run: as §1
# Candida albicans [21] = experiment: Antimicrobial activity against Candida albicans FH1 at planktonic cell density of 10^8 cells/ml after 48 hrs by XTT assay; conditions: FH1, 48 h; how it was run: as §2
# Candida albicans [22] = experiment: Antimicrobial activity against Candida albicans GDH2346 intact biofilms after 48 hrs by XTT assay; conditions: GDH2346, 48 h; how it was run: as §3
# Candida albicans [23] = experiment: Antimicrobial activity against Chk1 deficient Candida albicans CHK21 dissociated biofilms at cell density of 10^8 cells/ml after 48 hrs by XTT assay; conditions: CHK21, 48 h; how it was run: as §1
# Candida albicans [24] = experiment: Antimicrobial activity against Cdr1, Cdr2 and Mdr1 deficient Candida albicans DSY1050 at planktonic cell density of 10^8 cells/ml after 48 hrs by XTT assay; conditions: DSY1050, 48 h; how it was run: as §2
# Candida albicans [25] = experiment: Antimicrobial activity against Candida albicans SC5314 intact biofilms after 48 hrs by XTT assay; conditions: SC5314, 48 h; how it was run: as §3
# Candida albicans [26] = experiment: Antimicrobial activity against Candida albicans FH1 at planktonic cell density of 10^3 cells/ml after 48 hrs by XTT assay; conditions: FH1, 48 h; how it was run: as §2
# Candida albicans [27] = experiment: Antimicrobial activity against Chk1 deficient Candida albicans CHK21 intact biofilms after 48 hrs by XTT assay; conditions: CHK21, 48 h; how it was run: as §3
# Candida albicans [28] = experiment: Antimicrobial activity against Candida albicans FH1 dissociated biofilms at cell density of 10^3 cells/ml after 48 hrs by XTT assay; conditions: FH1, 48 h; how it was run: as §1
# Candida albicans [29] = experiment: Antimicrobial activity against Candida albicans FH1 dissociated biofilms at cell density of 10^8 cells/ml after 48 hrs by XTT assay; conditions: FH1, 48 h; how it was run: as §1
# Candida albicans [30] = experiment: Antimicrobial activity against Candida albicans SC5314 dissociated biofilms at cell density of 10^3 cells/ml after 48 hrs by XTT assay; conditions: SC5314, 48 h; how it was run: as §1
structure (smiles),measurement,setting,value
CC(=O)N1CCN(c2ccc(OC[C@H]3CO[C@](Cn4ccnc4)(c4ccc(Cl)cc4Cl)O3)cc2)CC1 [KETOCONAZOLE],MIC80,Candida albicans [1],0.125 µg/mL
same,MIC80,Candida albicans [2],> 256 µg/mL
same,MIC80,Candida albicans [3],> 64 µg/mL
same,MIC80,Candida albicans [4],0.125 µg/mL
same,MIC80,Candida albicans [5],> 64 µg/mL
same,MIC80,Candida albicans [6],> 64 µg/mL
same,MIC80,Candida albicans [7],64 µg/mL
same,MIC80,Candida albicans [8],> 512 µg/mL
same,MIC80,Candida albicans [9],> 512 µg/mL
same,MIC80,Candida albicans [10],0.125 µg/mL
same,MIC80,Candida albicans [11],0.125 µg/mL
same,MIC80,Candida albicans [12],64 µg/mL
same,MIC80,Candida albicans [13],> 512 µg/mL
same,MIC80,Candida albicans [14],> 512 µg/mL
same,MIC80,Candida albicans [15],> 512 µg/mL
same,MIC80,Candida albicans [16],0.25 µg/mL
same,MIC80,Candida albicans [17],> 512 µg/mL
same,MIC80,Candida albicans [18],0.25 µg/mL
same,MIC80,Candida albicans [19],0.125 µg/mL
same,MIC80,Candida albicans [20],> 64 µg/mL
same,MIC80,Candida albicans [21],> 512 µg/mL
same,MIC80,Candida albicans [22],> 512 µg/mL
same,MIC80,Candida albicans [23],> 64 µg/mL
same,MIC80,Candida albicans [24],> 256 µg/mL
same,MIC80,Candida albicans [25],> 512 µg/mL
same,MIC80,Candida albicans [26],4 µg/mL
same,MIC80,Candida albicans [27],> 64 µg/mL
same,MIC80,Candida albicans [28],4 µg/mL
same,MIC80,Candida albicans [29],> 512 µg/mL
same,MIC80,Candida albicans [30],0.5 µg/mL
